From ChEMBL document CHEMBL2380237, “Substituted imidazopyridazines are potent and selective inhibitors of Plasmodium falciparum calcium-dependent protein kinase 1 (PfCDPK1)” (Bioorg Med Chem Lett, 2013)
Values belong to the compound of their own block, whether it stands above or below them. The source made the active and inactive calls. The calls are words filed in the database; no cut-off is given here.

Assays:
[1] = test system: Plasmodium berghei; assay: Inhibition of Plasmodium berghei recombinant CDPK1 by fluorescence assay in presence of rhodamine-labeled ParM
Outline: (§1)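 Recombinant CDPK1 (P. berghei or P. vivax) ATPase activity followed with an ADP-sensitive biosensor, rhodamine-labeled ParM; reaction progress tracked as rising fluorescence from ADP accumulation on a plate reader.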

[2] = test system: Plasmodium vivax; assay: Inhibition of Plasmodium vivax recombinant CDPK1 by fluorescence assay in presence of rhodamine-labeled ParM; outline: as §1
[3] = target: Ribosomal protein S6 kinase alpha-1 (Homo sapiens) (UniProt Q15418); assay: Inhibition of human RSK1 at 1 uM
Sequence of Ribosomal protein S6 kinase alpha-1 (Homo sapiens) (Q15418 whole entry): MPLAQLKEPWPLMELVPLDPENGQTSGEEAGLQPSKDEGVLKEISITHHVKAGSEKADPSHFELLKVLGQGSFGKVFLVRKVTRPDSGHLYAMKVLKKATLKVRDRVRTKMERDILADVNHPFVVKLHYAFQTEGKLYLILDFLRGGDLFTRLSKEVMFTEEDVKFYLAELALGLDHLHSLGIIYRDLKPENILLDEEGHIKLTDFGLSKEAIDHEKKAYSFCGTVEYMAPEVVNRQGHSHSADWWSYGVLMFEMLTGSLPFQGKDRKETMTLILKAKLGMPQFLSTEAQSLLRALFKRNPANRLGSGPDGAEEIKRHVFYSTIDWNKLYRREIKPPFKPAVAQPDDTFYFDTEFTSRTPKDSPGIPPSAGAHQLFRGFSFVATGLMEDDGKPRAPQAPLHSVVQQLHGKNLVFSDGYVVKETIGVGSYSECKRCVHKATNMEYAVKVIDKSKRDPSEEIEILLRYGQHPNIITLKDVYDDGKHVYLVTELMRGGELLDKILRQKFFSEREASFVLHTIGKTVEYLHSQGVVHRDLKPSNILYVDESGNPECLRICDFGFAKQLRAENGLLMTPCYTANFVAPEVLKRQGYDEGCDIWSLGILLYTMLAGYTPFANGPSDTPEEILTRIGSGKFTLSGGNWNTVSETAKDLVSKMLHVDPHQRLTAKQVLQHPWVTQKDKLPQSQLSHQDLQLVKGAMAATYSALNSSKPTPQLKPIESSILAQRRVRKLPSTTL

[4] = Metabolic stability in mouse liver microsomes after 30 mins; format: ADME, Microsome; details: read-out: Stability
[5] = Metabolic stability in human liver microsomes after 30 mins; format: ADME, Microsome; details: read-out: Stability
[6] = target: Phosphorylase kinase (Homo sapiens) (UniProt P15735+P46020+P46019+Q93100+Q16816); assay: Inhibition of human PHK at 1 uM; format: protein-complex assay
[7] = target: Receptor tyrosine-protein kinase erbB-4 (Homo sapiens) (UniProt Q15303); assay: Inhibition of human HER4 at 1 uM
Sequence of Receptor tyrosine-protein kinase erbB-4 (Homo sapiens) (Q15303 whole entry): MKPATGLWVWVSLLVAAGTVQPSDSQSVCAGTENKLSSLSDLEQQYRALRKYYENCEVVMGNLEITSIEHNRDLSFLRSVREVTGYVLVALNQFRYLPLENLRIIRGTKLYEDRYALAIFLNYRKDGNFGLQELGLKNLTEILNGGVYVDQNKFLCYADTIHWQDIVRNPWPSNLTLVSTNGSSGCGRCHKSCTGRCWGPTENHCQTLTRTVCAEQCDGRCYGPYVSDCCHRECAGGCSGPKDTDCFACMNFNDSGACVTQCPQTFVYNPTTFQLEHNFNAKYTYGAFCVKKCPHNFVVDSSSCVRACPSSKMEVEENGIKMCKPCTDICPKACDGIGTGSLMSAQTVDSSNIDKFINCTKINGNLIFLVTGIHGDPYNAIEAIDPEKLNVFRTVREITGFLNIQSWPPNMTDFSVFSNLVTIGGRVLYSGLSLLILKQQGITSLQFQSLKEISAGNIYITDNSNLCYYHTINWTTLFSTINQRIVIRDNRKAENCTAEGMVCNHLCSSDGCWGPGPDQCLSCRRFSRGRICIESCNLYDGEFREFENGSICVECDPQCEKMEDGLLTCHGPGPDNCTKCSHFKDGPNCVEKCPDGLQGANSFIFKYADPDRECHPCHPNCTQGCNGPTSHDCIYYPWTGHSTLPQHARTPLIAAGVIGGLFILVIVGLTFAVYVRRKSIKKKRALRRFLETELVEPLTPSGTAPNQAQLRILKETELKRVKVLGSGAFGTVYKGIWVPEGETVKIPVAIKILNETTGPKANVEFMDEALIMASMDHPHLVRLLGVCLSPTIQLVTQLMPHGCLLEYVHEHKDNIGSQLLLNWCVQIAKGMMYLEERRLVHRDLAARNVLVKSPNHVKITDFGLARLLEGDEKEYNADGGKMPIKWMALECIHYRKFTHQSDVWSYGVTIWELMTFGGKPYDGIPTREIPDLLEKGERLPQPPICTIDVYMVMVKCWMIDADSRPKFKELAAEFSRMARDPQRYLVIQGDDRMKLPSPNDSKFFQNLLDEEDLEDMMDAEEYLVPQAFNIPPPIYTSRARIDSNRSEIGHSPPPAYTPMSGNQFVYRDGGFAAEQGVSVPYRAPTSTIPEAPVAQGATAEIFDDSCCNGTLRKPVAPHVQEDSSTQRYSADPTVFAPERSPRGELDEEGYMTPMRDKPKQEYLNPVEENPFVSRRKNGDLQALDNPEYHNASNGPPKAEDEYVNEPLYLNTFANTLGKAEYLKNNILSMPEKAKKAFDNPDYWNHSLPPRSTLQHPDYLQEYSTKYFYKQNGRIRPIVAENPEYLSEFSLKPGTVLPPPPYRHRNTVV

[8] = target: Calcium/calmodulin-dependent protein kinase type 1 (Homo sapiens) (UniProt Q14012); assay: Inhibition of human CAMK1 at 1 uM
Sequence of Calcium/calmodulin-dependent protein kinase type 1 (Homo sapiens) (Q14012 whole entry, looked up): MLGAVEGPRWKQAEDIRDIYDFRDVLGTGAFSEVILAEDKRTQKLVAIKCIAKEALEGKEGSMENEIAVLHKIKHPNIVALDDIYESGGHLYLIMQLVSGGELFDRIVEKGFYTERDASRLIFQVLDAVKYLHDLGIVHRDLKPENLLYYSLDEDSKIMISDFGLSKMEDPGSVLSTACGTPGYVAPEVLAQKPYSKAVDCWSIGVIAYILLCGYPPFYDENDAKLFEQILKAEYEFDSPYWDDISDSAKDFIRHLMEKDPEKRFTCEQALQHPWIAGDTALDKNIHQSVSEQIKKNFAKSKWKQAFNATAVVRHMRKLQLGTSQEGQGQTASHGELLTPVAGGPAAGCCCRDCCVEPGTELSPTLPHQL

[9] = target: T1, NUAK family SNF1-like kinase 1 (Homo sapiens) (UniProt O60285); assay: Inhibition of human NUAK1 at 1 uM
T1 sequence (whole entry): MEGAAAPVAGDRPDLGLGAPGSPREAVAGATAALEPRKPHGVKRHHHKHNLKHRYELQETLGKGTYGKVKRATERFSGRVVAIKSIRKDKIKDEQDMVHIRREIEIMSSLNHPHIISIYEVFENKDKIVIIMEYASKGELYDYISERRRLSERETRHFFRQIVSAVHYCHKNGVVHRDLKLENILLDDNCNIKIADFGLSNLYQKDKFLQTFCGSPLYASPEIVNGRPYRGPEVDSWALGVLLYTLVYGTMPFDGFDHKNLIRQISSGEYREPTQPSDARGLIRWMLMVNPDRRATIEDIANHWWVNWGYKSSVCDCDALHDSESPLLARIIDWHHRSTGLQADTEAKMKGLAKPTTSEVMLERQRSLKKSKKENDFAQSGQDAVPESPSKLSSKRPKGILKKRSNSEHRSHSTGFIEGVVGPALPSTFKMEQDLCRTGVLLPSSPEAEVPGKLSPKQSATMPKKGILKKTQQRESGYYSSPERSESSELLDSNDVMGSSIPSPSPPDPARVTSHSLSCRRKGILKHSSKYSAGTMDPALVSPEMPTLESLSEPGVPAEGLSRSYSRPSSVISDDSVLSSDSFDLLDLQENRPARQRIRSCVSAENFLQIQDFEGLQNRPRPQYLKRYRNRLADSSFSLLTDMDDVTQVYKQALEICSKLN

[10] = Intrinsic clearance in mouse; format: ADME, organism-based; details: in vivo
[11] = target: Tyrosine-protein kinase Yes (Homo sapiens) (UniProt P07947); assay: Inhibition of human YES1 at 1 uM
[12] = organism: Homo sapiens; assay: Inhibition of human VEGFR at 1 uM
[13] = target: Tyrosine-protein kinase Lck (Homo sapiens) (UniProt P06239); assay: Inhibition of human LCK at 1 uM
Sequence of Tyrosine-protein kinase Lck (Homo sapiens) (P06239 2-509 limits assumed): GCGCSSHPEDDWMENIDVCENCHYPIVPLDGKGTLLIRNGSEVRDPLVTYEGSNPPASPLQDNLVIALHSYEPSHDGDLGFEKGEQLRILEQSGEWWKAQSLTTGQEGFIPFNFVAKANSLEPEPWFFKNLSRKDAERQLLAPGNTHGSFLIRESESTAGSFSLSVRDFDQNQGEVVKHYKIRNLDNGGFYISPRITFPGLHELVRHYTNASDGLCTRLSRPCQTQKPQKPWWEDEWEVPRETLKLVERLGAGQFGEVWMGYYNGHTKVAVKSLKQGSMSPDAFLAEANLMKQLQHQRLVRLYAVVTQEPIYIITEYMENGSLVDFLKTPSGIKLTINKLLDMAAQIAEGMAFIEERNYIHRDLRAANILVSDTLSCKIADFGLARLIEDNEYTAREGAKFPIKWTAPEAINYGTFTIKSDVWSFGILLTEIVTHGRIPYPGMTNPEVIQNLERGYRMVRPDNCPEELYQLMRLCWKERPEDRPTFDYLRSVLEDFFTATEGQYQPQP

[14] = target: Mitogen-activated protein kinase kinase kinase 9 (Homo sapiens) (UniProt P80192); assay: Inhibition of human MLK1 at 1 uM
Sequence of Mitogen-activated protein kinase kinase kinase 9 (Homo sapiens) (P80192 whole entry, looked up): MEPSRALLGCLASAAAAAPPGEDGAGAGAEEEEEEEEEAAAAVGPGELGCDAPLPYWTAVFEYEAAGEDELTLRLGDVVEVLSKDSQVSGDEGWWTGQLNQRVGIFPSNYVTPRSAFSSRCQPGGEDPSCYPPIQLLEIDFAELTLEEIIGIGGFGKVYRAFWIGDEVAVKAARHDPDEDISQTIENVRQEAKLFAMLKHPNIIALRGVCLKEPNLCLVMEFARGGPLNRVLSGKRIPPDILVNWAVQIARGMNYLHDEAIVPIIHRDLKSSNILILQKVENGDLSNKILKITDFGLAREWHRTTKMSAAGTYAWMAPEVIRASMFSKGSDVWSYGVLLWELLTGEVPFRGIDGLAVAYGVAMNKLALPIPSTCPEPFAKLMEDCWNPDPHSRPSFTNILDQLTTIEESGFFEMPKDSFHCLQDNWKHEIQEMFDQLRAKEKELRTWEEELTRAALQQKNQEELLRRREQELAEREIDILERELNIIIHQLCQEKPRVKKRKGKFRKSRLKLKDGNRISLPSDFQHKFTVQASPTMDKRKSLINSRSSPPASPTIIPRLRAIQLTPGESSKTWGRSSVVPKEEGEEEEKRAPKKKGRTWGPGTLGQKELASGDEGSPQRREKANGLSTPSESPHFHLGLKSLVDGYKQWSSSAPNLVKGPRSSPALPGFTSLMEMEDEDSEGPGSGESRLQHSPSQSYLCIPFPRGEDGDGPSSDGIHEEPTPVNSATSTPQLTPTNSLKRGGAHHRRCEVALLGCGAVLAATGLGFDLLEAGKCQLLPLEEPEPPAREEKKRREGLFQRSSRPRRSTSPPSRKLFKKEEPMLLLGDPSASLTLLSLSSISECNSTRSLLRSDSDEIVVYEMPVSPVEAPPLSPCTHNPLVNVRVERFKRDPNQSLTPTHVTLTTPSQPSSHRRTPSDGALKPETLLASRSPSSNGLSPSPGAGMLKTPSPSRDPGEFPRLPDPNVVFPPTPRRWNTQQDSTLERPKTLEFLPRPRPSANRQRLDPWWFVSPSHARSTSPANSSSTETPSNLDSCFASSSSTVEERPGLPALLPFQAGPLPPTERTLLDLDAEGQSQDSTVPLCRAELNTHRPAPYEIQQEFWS

[15] = target: Proto-oncogene tyrosine-protein kinase Src (Homo sapiens) (UniProt P12931); assay: Inhibition of human SRC at 1 uM
[16] = target: T2, Mitogen-activated protein kinase kinase kinase kinase 2 (Homo sapiens) (UniProt Q12851); assay: Inhibition of human GCK at 1 uM
T2 sequence (whole entry): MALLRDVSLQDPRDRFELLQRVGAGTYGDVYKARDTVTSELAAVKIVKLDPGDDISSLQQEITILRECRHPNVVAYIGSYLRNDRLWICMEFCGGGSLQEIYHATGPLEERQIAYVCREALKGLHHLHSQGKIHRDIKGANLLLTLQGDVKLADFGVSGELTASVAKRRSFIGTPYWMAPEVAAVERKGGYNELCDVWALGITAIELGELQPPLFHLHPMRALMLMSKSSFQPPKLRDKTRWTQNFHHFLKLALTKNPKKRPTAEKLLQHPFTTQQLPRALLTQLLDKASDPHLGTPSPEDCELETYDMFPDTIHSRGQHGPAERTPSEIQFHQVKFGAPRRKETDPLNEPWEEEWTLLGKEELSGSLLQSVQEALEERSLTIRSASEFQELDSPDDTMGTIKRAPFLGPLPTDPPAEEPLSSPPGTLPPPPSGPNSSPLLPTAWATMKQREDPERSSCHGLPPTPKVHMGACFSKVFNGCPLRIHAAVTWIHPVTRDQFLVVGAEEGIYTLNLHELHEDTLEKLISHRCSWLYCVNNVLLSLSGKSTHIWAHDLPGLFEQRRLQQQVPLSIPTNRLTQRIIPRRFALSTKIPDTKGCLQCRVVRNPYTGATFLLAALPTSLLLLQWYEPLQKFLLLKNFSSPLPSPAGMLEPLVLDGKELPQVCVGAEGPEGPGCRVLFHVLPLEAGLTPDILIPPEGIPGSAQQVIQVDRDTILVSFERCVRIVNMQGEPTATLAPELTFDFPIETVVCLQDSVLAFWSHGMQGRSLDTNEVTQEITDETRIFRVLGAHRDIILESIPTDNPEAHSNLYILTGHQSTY

[17] = target: Aurora kinase B (Homo sapiens) (UniProt Q96GD4); assay: Inhibition of human Aurora B at 1 uM
Sequence of Aurora kinase B (Homo sapiens) (Q96GD4 whole entry): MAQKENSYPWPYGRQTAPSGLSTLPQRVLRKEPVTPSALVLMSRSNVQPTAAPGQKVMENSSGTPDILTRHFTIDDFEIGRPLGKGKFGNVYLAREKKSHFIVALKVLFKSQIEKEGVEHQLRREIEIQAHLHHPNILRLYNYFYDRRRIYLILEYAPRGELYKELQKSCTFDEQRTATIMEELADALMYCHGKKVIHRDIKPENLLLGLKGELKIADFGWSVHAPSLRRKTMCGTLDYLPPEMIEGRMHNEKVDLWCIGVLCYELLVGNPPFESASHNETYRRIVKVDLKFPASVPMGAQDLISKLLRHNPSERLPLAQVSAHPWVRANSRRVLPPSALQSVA

[18] = target: T3, Serine/threonine-protein kinase D1 (Homo sapiens) (UniProt Q15139); assay: Inhibition of human PKD1 at 1 uM
T3 sequence (whole entry): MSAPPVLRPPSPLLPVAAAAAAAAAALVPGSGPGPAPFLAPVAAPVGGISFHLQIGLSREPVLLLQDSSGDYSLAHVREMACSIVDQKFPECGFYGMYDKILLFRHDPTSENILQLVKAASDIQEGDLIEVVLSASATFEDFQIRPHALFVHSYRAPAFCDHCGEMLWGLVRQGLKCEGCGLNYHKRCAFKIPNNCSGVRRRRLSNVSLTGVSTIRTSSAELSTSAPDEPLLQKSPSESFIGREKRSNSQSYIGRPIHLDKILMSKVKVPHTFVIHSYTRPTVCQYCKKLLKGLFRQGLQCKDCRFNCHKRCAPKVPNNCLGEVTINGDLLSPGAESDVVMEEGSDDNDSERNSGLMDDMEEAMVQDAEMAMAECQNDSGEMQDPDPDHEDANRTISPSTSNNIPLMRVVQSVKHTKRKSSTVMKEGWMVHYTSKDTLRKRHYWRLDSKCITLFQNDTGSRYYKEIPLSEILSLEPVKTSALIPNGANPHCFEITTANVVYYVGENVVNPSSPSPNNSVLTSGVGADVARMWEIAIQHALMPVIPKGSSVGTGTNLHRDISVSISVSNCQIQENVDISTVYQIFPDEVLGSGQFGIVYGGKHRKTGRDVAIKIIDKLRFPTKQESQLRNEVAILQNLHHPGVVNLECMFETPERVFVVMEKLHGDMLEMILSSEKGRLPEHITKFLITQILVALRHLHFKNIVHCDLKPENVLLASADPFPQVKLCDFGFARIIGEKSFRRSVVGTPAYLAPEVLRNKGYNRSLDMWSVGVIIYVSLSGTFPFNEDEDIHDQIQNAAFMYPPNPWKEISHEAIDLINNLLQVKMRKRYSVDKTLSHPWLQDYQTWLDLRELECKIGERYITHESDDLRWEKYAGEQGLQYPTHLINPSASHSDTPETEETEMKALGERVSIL

[19] = target: Serine/threonine-protein kinase Chk2 (Homo sapiens) (UniProt O96017); assay: Inhibition of human CHK2 at 1 uM
[20] = target: Dual specificity mitogen-activated protein kinase kinase 1 (Homo sapiens) (UniProt Q02750); assay: Inhibition of human MKK1 at 1 uM
Sequence of Dual specificity mitogen-activated protein kinase kinase 1 (Homo sapiens) (Q02750 whole entry): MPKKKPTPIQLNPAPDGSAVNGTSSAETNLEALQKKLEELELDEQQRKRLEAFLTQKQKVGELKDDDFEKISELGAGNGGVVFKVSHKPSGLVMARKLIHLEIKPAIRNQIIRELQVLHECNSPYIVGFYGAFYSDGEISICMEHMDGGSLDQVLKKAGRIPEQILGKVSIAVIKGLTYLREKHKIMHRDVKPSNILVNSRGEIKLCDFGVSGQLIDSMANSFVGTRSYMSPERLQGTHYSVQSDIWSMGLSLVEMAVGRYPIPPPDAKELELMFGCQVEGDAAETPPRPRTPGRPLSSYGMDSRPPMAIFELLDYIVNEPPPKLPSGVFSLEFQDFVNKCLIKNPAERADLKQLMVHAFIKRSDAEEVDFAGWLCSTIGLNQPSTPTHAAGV

inhibition [1]: Active
Structure (SMILES): CN1CCC(Nc2ccc3ncc(-c4cccc(NC(=O)C5CC5)c4)n3n2)CC1

inhibition [2]: Active
inhibition [1]: Active
inhibition [3]: Active
remaining at 0.5 h [4]: 74%
remaining at 0.5 h [5]: 63%
Structure (SMILES): CC(C)CCNc1ccc(-c2cnc3ccc(NC4CCN(C)C4)nn23)cn1 (centres undefined)

inhibition [1]: Active
Structure (SMILES): CC(=O)Nc1cccc(-c2cnc3ccc(NCCc4ccccn4)nn23)c1

inhibition [1]: Active
Structure (SMILES): NC(=O)c1ccc(-c2cnc3ccc(NCCc4cccnc4)nn23)cc1

inhibition [1]: Active
Structure (SMILES): COCCNc1ccc(-c2cnc3ccc(NC4CCN(C)CC4)nn23)cn1

inhibition [1]: Active
Structure (SMILES): CC(C)CCNc1ccc(-c2cnc3ccc(N4CCN(C)CC4)nn23)cn1

inhibition [1]: Active
Structure (SMILES): CC(C)CCNc1ncc(-c2cnc3ccc(NC4CCN(C)CC4)nn23)cn1

inhibition [1]: Active
Structure (SMILES): CC(=O)Nc1cccc(-c2cnc3ccc(N[C@H]4CC[C@H](N)CC4)nn23)c1

inhibition [1]: Active
Structure (SMILES): CC(C)CCNc1ccc(-c2cnc3ccc(NC4CCNCC4)nn23)cn1

inhibition [1]: Active
Structure (SMILES): NC(=O)c1ccc(-c2cnc3ccc(NCCc4ccccn4)nn23)cc1

inhibition [1]: Active
Structure (SMILES): N#Cc1ccc(-c2cnc3ccc(NCCc4cccnc4)nn23)cc1

inhibition [1]: Active
remaining at 0.5 h [4]: 84%
remaining at 0.5 h [5]: 80%
Structure (SMILES): CC(C)CCNc1ccc(-c2cnc3ccc(N4CCC(N(C)C)CC4)nn23)cn1

inhibition [1]: Active
Structure (SMILES): CC(C)CCNc1ccc(-c2cnc3ccc(NC4CN(C)C4)nn23)cn1

The remaining lines, values behind:

Structure (SMILES): CC(C)CCNc1ccc(-c2cnc3ccc(N4CCC(N)CC4)nn23)cn1
inhibition [2]: Active
inhibition [1]: Active
inhibition [6]: Active
inhibition [7]: Active
inhibition [8]: Active
inhibition [9]: Active
inhibition [3]: Active
remaining at 0.5 h [4]: 90%
remaining at 0.5 h [5]: 90%

Structure (SMILES): CC(C)CCNC(=O)c1ccc(-c2cnc3ccc(NC4CCN(C)CC4)nn23)cc1
inhibition [1]: Active

Structure (SMILES): CC(C)CCNC(=O)c1ccc(-c2cnc3ccc(N[C@H]4CC[C@H](N)CC4)nn23)cc1
inhibition [1]: Active

Structure (SMILES): CC(C)CCOc1ccc(-c2cnc3ccc(N[C@H]4CC[C@H](N)CC4)nn23)cn1
inhibition [1]: Active

Structure (SMILES): CC(C)CCNc1ncc(-c2cnc3ccc(N[C@H]4CC[C@H](N)CC4)nn23)cn1
inhibition [1]: Active

Structure (SMILES): COC(=O)Nc1cccc(-c2cnc3ccc(NC4CCN(C)CC4)nn23)c1
inhibition [1]: Active

Structure (SMILES): CC(C)CCNc1nccc(-c2cnc3ccc(NC4CCN(C)CC4)nn23)n1
inhibition [1]: Active

Structure (SMILES): Fc1cccc(-c2cnc3ccc(NCCc4cccnc4)nn23)c1
inhibition [1]: Active

Structure (SMILES): CCCCNc1ccc(-c2cnc3ccc(NC4CCN(C)CC4)nn23)cn1
inhibition [1]: Active

Structure (SMILES): CC(C)CCNc1cc(-c2cnc3ccc(NC4CCN(C)CC4)nn23)ccn1
inhibition [1]: Active

Structure (SMILES): CC(C)CCNc1ccc(-c2cnc3ccc(NC4CCN(C)CC4)nn23)cn1
inhibition [2]: Active
inhibition [1]: Active
CLint scaled [10]: 49.7 mL/min/kg
inhibition [11]: Active
inhibition [12]: Active
inhibition [13]: Active
inhibition [14]: Active
inhibition [15]: Active
inhibition [9]: Active
inhibition [16]: Active
inhibition [17]: Active
inhibition [18]: Active
inhibition [19]: Active
inhibition [20]: Active
inhibition [3]: Active
remaining at 0.5 h [4]: 63%

Structure (SMILES): CN1CCC(Nc2ccc3ncc(-c4ccc(NCC5CC5)nc4)n3n2)CC1
inhibition [1]: Active
